In experiment [1] the test system is RPMI-8226. The experiment can be described thus: Cytotoxicity against human multiple myeloma RPMI8226 measured after 24 to 48 hrs by MTT assay. The experiment is classed as functional, cell-based.
Experiment [2] is described as follows: Inhibition of recombinant GGTase 2 (unknown origin) by scintillation counting in presence of [3H]GGPP. The arrangement: species or system Homo sapiens. In short, it runs like this: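 Recombinant GGTase II reaction containing radiolabeled GGPP as prenyl donor, a Rab protein as acceptor substrate, and REP. IC50 obtained from inhibition of transfer.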

Bounds are passed on as bounds.

Take `O=P(O)(O)C(Cc1cn(Cc2ccc3ccccc3c2)nn1)P(=O)(O)O`: the IC50 was more than 1000 µM in experiment [1] and more than 2000 µM in experiment [2].

Regarding `O=P(O)(O)C(Cc1cn(Cc2ccccc2)nn1)P(=O)(O)O`, the figures for the IC50 in experiment [1] and in experiment [2] were more than 1000 µM and 2000 µM, respectively.

Turning to `CC(C)=CCC/C(C)=C/CC/C(C)=C/CCC(C)=CCn1cc(CC(P(=O)(O)O)P(=O)(O)O)nn1` (mixture of isomers), the IC50 in experiment [1] amounted to 1000 µM; in experiment [2] it was 100 µM.

For the compound `CC(C)=CCC/C(C)=C/CCC(C)=CCn1cc(CC(P(=O)(O)O)P(=O)(O)O)nn1` (mixture of isomers), the IC50 in experiment [1] is 900 µM; in experiment [2], 650 µM.

In the case of `CC(C)=CCCC(C)=CCn1cc(CC(P(=O)(O)O)P(=O)(O)O)nn1` (mixture of isomers), the IC50 in experiment [1] was more than 1000 µM; in experiment [2], more than 2000 µM.

As to `O=P(O)(O)C(O)(Cc1cccnc1)P(=O)(O)O` [RISEDRONIC ACID], in experiment [2], the IC50 is more than 1000 µM.

One may read the IC50 as the midpoint of a concentration-inhibition curve.

Source of the values: ChEMBL document CHEMBL2311274, “Triazole-based inhibitors of geranylgeranyltransferase II” (Bioorg Med Chem Lett, 2013).
